Reference: ChEMBL document CHEMBL1123846, “Chemical differentiating agents. Differentiation of HL-60 cells by hexamethylenebis[acetamide] analogues” (1987)

How the values were obtained:
[1] = tested on: HL-60; assay: Percent of differentiated HL-60 cells was determined by dividing number of viable differentiated cells by total number of viable cells, at a concentration of 0.5 mM; assay type: functional, Homo sapiens
Outline: (§1)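 HL-60 cells started at 2×10^5/mL and counted on day 4. Test agents were added from ethanol or Me2SO, with final Me2SO at most 77 mM. Differentiation was scored by formazan production, which requires superoxide from living cells. % D is the number of viable differentiated cells divided by the total number of viable cells.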

[2] = tested on: HL-60; assay: Differentiation studies was conducted with the HL-60 human myeloid leukemia cell line and total cells were counted with a Coulter counter, at a concentration of 0.1 mM; assay type: functional
Outline: (§2)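 HL-60 cells seeded at 2×10^5/mL with test agent added from ethanol or Me2SO stock; final Me2SO no more than 77 mM. Total cells counted on a Coulter counter on day 4.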

[3] = tested on: HL-60; assay: Percent of differentiated HL-60 cells was determined by dividing number of viable differentiated cells by total number of viable cells, at a concentration of 0.4 mM; assay type: functional, Homo sapiens; outline: as §1
[4] = tested on: HL-60; assay: Percent of viability for HL-60 cells was determined by dividing number of viable differentiated cells by total number of viable cells, at concentration of 0.1 mM; assay type: functional, Homo sapiens
Outline: (§3)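 HL-60 cultures were seeded at 2×10^5/mL with agent added from ethanol or Me2SO, final Me2SO up to 77 mM, and harvested on day 4. Total cells were counted on a Coulter counter, and the viable fraction of total cells was determined by trypan blue exclusion.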

[5] = tested on: HL-60; assay: Percent of viability for HL-60 cells was determined by dividing number of viable differentiated cells by total number of viable cells, at concentration of 0.3 mM; assay type: functional, Homo sapiens; outline: as §3
[6] = tested on: HL-60; assay: Differentiation studies was conducted with the HL-60 human myeloid leukemia cell line andTotal cells were counted with a Coulter counter, at a concentration of 0.5 mM; assay type: functional; outline: as §2
[7] = tested on: HL-60; assay: Percent of viability for HL-60 cells was determined by dividing number of viable differentiated cells by total number of viable cells, at concentration of 0.4 mM; assay type: functional, Homo sapiens; outline: as §3
[8] = tested on: HL-60; assay: Differentiation studies was conducted with the HL-60 human myeloid leukemia cell line andTotal cells were counted with a Coulter counter, at a concentration of 0.3 mM; assay type: functional; outline: as §2
[9] = tested on: HL-60; assay: Differentiation studies was conducted with the HL-60 human myeloid leukemia cell line andTotal cells were counted with a Coulter counter, at a concentration of 0.4 mM; assay type: functional; outline: as §2
[10] = tested on: HL-60; assay: Percent of differentiated HL-60 cells was determined by dividing number of viable differentiated cells by total number of viable cells, at a concentration of 0.3 mM; assay type: functional, Homo sapiens; outline: as §1
[11] = tested on: HL-60; assay: Percent of differentiated HL-60 cells was determined by dividing number of viable differentiated cells by total number of viable cells, at a concentration of 0.1 mM; assay type: functional, Homo sapiens; outline: as §1
[12] = tested on: HL-60; assay: Percent of viability for HL-60 cells was determined by dividing number of viable differentiated cells by total number of viable cells, at concentration of 0.5 mM; assay type: functional, Homo sapiens; outline: as §3
[13] = tested on: HL-60; assay: Percent of differentiated in HL-60 cells was determined by dividing number of viable differentiated cells by total number of viable cells, at a concentration of 2.5 mM; assay type: functional, Homo sapiens; outline: as §1
[14] = tested on: HL-60; assay: Percent of differentiated in HL-60 cells was determined by dividing number of viable differentiated cells by total number of viable cells, at a concentration of 3.0 mM; assay type: functional, Homo sapiens; outline: as §1
[15] = tested on: HL-60; assay: Differentiation studies was conducted with the HL-60 human myeloid leukemia cell line and Total cells were counted with a Coulter counter, at a concentration of 3.0 mM; assay type: functional; outline: as §2
[16] = tested on: HL-60; assay: Percent of viability for HL-60 cells was determined by dividing number of viable differentiated cells by total number of viable cells, at concentration of 3.0 mM; assay type: functional, Homo sapiens; outline: as §3
[17] = tested on: HL-60; assay: Percent of differentiated in HL-60 cells was determined by dividing number of viable differentiated cells by total number of viable cells, at a concentration of 2.0 mM; assay type: functional, Homo sapiens; outline: as §1
[18] = tested on: HL-60; assay: Differentiation studies was conducted with the HL-60 human myeloid leukemia cell line and total cells were counted with a Coulter counter, at a concentration of 2.0 mM; assay type: functional; outline: as §2
[19] = tested on: HL-60; assay: Percent of viability for HL-60 cells was determined by dividing number of viable differentiated cells by total number of viable cells, at concentration of 2.5 mM; assay type: functional, Homo sapiens; outline: as §3
[20] = tested on: HL-60; assay: Percent of viability for HL-60 cells was determined by dividing number of viable differentiated cells by total number of viable cells, at concentration of 2.0 mM; assay type: functional, Homo sapiens; outline: as §3
[21] = tested on: HL-60; assay: Differentiation studies was conducted with the HL-60 human myeloid leukemia cell line and Total cells were counted with a Coulter counter, at a concentration of 2.5 mM; assay type: functional; outline: as §2
[22] = tested on: HL-60; assay: Percent of differentiated HL-60 cells was determined by dividing number of viable differentiated cells by total number of viable cells, at a concentration of 2.0 mM; assay type: functional, Homo sapiens; outline: as §1
[23] = tested on: HL-60; assay: Percent of viability for HL-60 cells was determined by dividing number of viable differentiated cells by total number of viable cells, at concentration of 1.0 mM; assay type: functional, Homo sapiens; outline: as §3
[24] = tested on: HL-60; assay: Differentiation studies was conducted with the HL-60 human myeloid leukemia cell line and Total cells were counted with a Coulter counter, at a concentration of 2.0 mM (number of experiments = 1); assay type: functional; outline: as §2
[25] = tested on: HL-60; assay: Percent of differentiated HL-60 cells was determined by dividing number of viable differentiated cells by total number of viable cells, at a concentration of 1.0 mM; assay type: functional, Homo sapiens; outline: as §1
[26] = tested on: HL-60; assay: Percent of viability for HL-60 cells was determined by dividing number of viable differentiated cells by total number of viable cells, at concentration of 1.5 mM; assay type: functional, Homo sapiens; outline: as §3
[27] = tested on: HL-60; assay: Differentiation studies was conducted with the HL-60 human myeloid leukemia cell line and total cells were counted with a Coulter counter, at a concentration of 1.0 mM; assay type: functional; outline: as §2
[28] = tested on: HL-60; assay: Differentiation studies was conducted with the HL-60 human myeloid leukemia cell line and Total cells were counted with a Coulter counter, at a concentration of 1.5 mM; assay type: functional; outline: as §2
[29] = tested on: HL-60; assay: Percent of differentiated HL-60 cells was determined by dividing number of viable differentiated cells by total number of viable cells, at a concentration of 1.5 mM; assay type: functional, Homo sapiens; outline: as §1
[30] = tested on: HL-60; assay: Percent of differentiated HL-60 cells was determined by dividing number of viable differentiated cells by total number of viable cells, at a concentration of 3.0 mM; assay type: functional, Homo sapiens; outline: as §1
[31] = tested on: HL-60; assay: Percent of viability for HL-60 cells was determined by dividing number of viable differentiated cells by total number of viable cells, at concentration of 4.0 mM; assay type: functional, Homo sapiens; outline: as §3
[32] = tested on: HL-60; assay: Percent of differentiated HL-60 cells was determined by dividing number of viable differentiated cells by total number of viable cells, at a concentration of 4.0 mM; assay type: functional, Homo sapiens; outline: as §1
[33] = tested on: HL-60; assay: Differentiation studies was conducted with the HL-60 human myeloid leukemia cell line and Total cells were counted with a Coulter counter, at a concentration of 4.0 mM; assay type: functional; outline: as §2

CC1(C)NC(=O)N(CCCCCCN2C(=O)NC(C)(C)C2=O)C1=O
D [1]: 76% | Total cells [2]: 870000 mL | D [3]: 45% | V [4]: 96% | V [5]: 82% | Total cells [6]: 310000 mL | V [7]: 53% | Total cells [8]: 480000 mL | Total cells [9]: 420000 mL | D [10]: 26% | D [11]: 9% | V [12]: 43%

CC(=O)N(CCCCCCN(C(C)=O)C(C)=O)C(C)=O
D [13]: 76% | D [14]: 80% | Total cells [15]: 300000 mL | V [16]: 45% | D [17]: 65% | Total cells [18]: 530000 mL | V [19]: 51% | V [20]: 71% | Total cells [21]: 480000 mL

CC(=O)NCCCCCC(=O)N(C)C
D [22]: 12% | V [23]: 85% | Total cells [24]: 940000 mL | D [25]: 24% | V [26]: 78% | Total cells [27]: 700000 mL | Total cells [28]: 1.07e+06 mL | D [29]: 13% | V [20]: 82%

CC(=O)NCCCCCCNC(C)=O [HEXAMETHYLENEBISACETAMIDE]
Total cells [15]: 520000 mL | V [16]: 68% | D [22]: 32% | Total cells [18]: 690000 mL | D [30]: 59% | V [31]: 29% | D [32]: 84% | V [20]: 74% | Total cells [33]: 390000 mL
